Assay results published in ChEMBL document CHEMBL3046238, “Synthesis and biological activity evaluation of 1,2,3-thiadiazole derivatives as potential elicitors with highly systemic acquired resistance” (2009).
Calls of active or inactive are those of the source. The rule behind the calls is not given here.

Legend:
Assay type in all cases: functional
Botrytis cinerea = test: Antifungal activity against Botryotinia fuckeliana assessed as growth inhibition at 50 ug/mL measured after 2 days post dose; details: for inhibition of growth at 50 µg/mL: 48 h, read-out: GI
Mycosphaerella arachidis = test: Antifungal activity against Mycosphaerella arachidis assessed as growth inhibition at 50 ug/mL measured after 2 days post dose; details: 48 h, read-out: GI
[1] = system: Botryosphaeria berengeriana; test: Antifungal activity against Botryosphaeria berengeriana assessed as growth inhibition at 50 ug/mL measured after 2 days post dose; details: 48 h, read-out: GI
Cytospora mali = test: Antifungal activity against Valsa mali assessed as growth inhibition at 50 ug/mL measured after 2 days post dose; details: for inhibition of growth at 50 µg/mL: 48 h, read-out: GI
Rhizoctonia solani = test: Antifungal activity against Rhizoctonia solani assessed as growth inhibition at 50 ug/mL measured after 2 days post dose; details: for inhibition of growth at 50 µg/mL: 48 h, read-out: GI
Fusarium graminearum = test: Antifungal activity against Fusarium graminearum assessed as growth inhibition at 50 ug/mL measured after 2 days post dose; details: 48 h, read-out: GI
Method in brief: (§1)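 Compound stock at 500 μg/mL in DMF, diluted with sterile water in the dish and mixed into potato dextrose agar before setting. A 4 mm diameter fungal plug is placed on the plate and cultured at 24-26 °C. Colony diameter is measured after 2 days.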

Ustilaginoidea virens = test: Antifungal activity against Villosiclava virens assessed as growth inhibition at 50 ug/mL measured after 2 days post dose; details: for inhibition of growth at 50 µg/mL: 48 h, read-out: GI
[2] = system: Fusarium oxysporum f. sp. vasinfectum; test: Antifungal activity against Fusarium oxysporum f. sp. vasinfectum assessed as growth inhibition at 50 ug/mL measured after 2 days post dose; details: for inhibition of growth at 50 µg/mL: 48 h, read-out: GI
Sclerotinia sclerotiorum = test: Antifungal activity against Sclerotinia sclerotiorum assessed as growth inhibition at 50 ug/mL measured after 2 days post dose; details: 48 h, read-out: GI
Tobacco mosaic virus = test: Induction of systemic acquired resistance against Tobacco mosaic virus (TMV) in tobacco plants exposed to 500 ug/mL compound through leaf spray followed by 7 days culture under green house conditions assessed as inhibition of viral growth in leaves infected with Tobacco mosaic virus (TMV) measured 72 hr post viral infection by half-leaf juice rubbing method
Method in brief: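 Tobacco plants received compound by leaf spray or by soil irrigation, with double-distilled water as CK. Newly grown leaves were then rub-inoculated with TMV (5.88×10-2 μg/mL), and plants were kept at 25 °C for 72 h. Lesions on inoculated leaves were counted. Inhibition = (CK−A)/CK×100 from mean lesion numbers versus control.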

Fusarium oxysporum = test: Antifungal activity against Fusarium oxysporum assessed as growth inhibition at 50 ug/mL measured after 2 days post dose; details: 48 h, read-out: GI
Ceratobasidium cereale = test: Antifungal activity against Ceratobasidium cereale assessed as growth inhibition at 50 ug/mL measured after 2 days post dose; details: for inhibition of growth at 50 µg/mL: 48 h, read-out: GI
Alternaria solani = test: Antifungal activity against Alternaria solani assessed as growth inhibition at 50 ug/mL measured after 2 days post dose; details: 48 h, read-out: GI
Fusarium fujikuroi = test: Antifungal activity against Fusarium fujikuroi assessed as growth inhibition at 50 ug/mL measured after 2 days post dose; details: for inhibition of growth at 50 µg/mL: 48 h, read-out: GI
Alternaria mali = test: Antifungal activity against Alternaria mali assessed as growth inhibition at 50 ug/mL measured after 2 days post dose; details: for inhibition of growth at 50 µg/mL: 48 h, read-out: GI
Puccinia triticina = test: Antifungal activity against Puccinia triticina inoculated on 500 ug/mL compound pre-treated wheat plants with 3 to 5 leaves assessed as growth inhibition
Method in brief: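 Healthy wheat plants at the 3-5 leaf stage were sprayed with compound (500 μg/mL) and then inoculated with spores. Inhibition percentage was calculated against the corresponding spore stack.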

[3] = system: Colletotrichum gloeosporioides; test: Antifungal activity against Glomerella cingulata assessed as growth inhibition at 50 ug/mL measured after 2 days post dose; details: 48 h, read-out: GI
Phytophthora infestans = test: Antifungal activity against Phytophthora infestans assessed as growth inhibition at 50 ug/mL measured after 2 days post dose; details: 48 h, read-out: GI; method in brief: as §1

| Compound | inhibition of growth at 50 µg/mL (Botrytis cinerea) [%] | inhibition of growth at 50 µg/mL (Mycosphaerella arachidis) [%] | inhibition of growth at 50 µg/mL [1] [%] | inhibition of growth at 50 µg/mL (Cytospora mali) [%] | inhibition of growth at 50 µg/mL (Rhizoctonia solani) [%] | inhibition of growth at 50 µg/mL (Fusarium graminearum) [%] | inhibition of growth at 50 µg/mL (Ustilaginoidea virens) [%] | inhibition of growth at 50 µg/mL [2] [%] | inhibition of growth at 50 µg/mL (Sclerotinia sclerotiorum) [%] | Activity (Tobacco mosaic virus) | inhibition of growth at 50 µg/mL (Fusarium oxysporum) [%] | inhibition of growth at 50 µg/mL (Ceratobasidium cereale) [%] | inhibition of growth at 50 µg/mL (Alternaria solani) [%] | inhibition of growth at 50 µg/mL (Fusarium fujikuroi) [%] | inhibition of growth at 50 µg/mL (Alternaria mali) [%] | growth inhibition (GI) (Puccinia triticina) [%] | inhibition of growth at 50 µg/mL [3] [%] | inhibition of growth at 50 µg/mL (Phytophthora infestans) [%] | growth inhibition (GI) (Botrytis cinerea) | growth inhibition (GI) (Cytospora mali) | also measured |
| --- | --- | --- | --- | --- | --- | --- | --- | --- | --- | --- | --- | --- | --- | --- | --- | --- | --- | --- | --- | --- | --- |
| Cc1cccc(-c2nnc(-c3snnc3C)o2)c1 | 37.9 | 23.5 | 47.2 | 47.2 | 0 | 24.1 | 0 | 0 | 23.5 | inactive | 0 | 37.9 | 0 | 24.1 | 41.4 | 98 | 0 | 17.1 | – | – | – |
| Cc1ccc(-c2nnc(-c3snnc3C)o2)c(Cl)n1 | 17.2 | 23.5 | 38.9 | 22.2 | 22.2 | 31 | 17.6 | 0 | 0 | 30% | 0 | 13.8 | 0 | 17.2 | 24.1 | 17 | 0 | 30 | – | – | – |
| CCc1cc(-c2nnc(-c3snnc3C)o2)nn1C | – | 33.3 | 16.7 | – | – | 27.8 | – | – | 0 | 20% | 26.5 | – | 17.9 | – | – | 20 | 42.1 | 17.1 | inactive | inactive | growth inhibition (GI) (Rhizoctonia solani): inactive; growth inhibition (GI) (Ustilaginoidea virens): inactive; growth inhibition (GI) [2]: inactive; growth inhibition (GI) (Ceratobasidium cereale): inactive; growth inhibition (GI) (Fusarium fujikuroi): inactive; growth inhibition (GI) (Alternaria mali): inactive |
| CCCCCCCc1nnc(-c2snnc2C)o1 | 0 | 0 | 25.4 | 0 | 26.6 | 34.2 | 0 | 0 | 32.1 | 0% | 12.5 | 0 | 31.6 | 21.1 | 38.9 | 83 | 42.1 | 100 | – | – | – |
| Cc1nnsc1-c1nnc(/C=C/c2ccccc2)o1 | 0 | 27.3 | 46 | 20.3 | 0 | 36.8 | 0 | 23.7 | 0 | 0% | 36.3 | 0 | 31.6 | 21.1 | 0 | 20 | 13.8 | 20 | – | – | – |
| Cc1nnsc1-c1nnc(-c2ccco2)o1 | – | 87.5 | 38.9 | – | – | 22.2 | – | – | 0 | 0% | 19.1 | – | 53.6 | – | – | 0 | 42.1 | 0 | inactive | inactive | growth inhibition (GI) (Rhizoctonia solani): inactive; growth inhibition (GI) (Ustilaginoidea virens): inactive; growth inhibition (GI) [2]: inactive; growth inhibition (GI) (Ceratobasidium cereale): inactive; growth inhibition (GI) (Fusarium fujikuroi): inactive; growth inhibition (GI) (Alternaria mali): inactive |
